Results gathered from unrelated publications.
Lines come from different studies, so protocols differ.

| Compound | tested on | assay | system | setting | endpoint | result |
| --- | --- | --- | --- | --- | --- | --- |
| O=C(CO/N=c1\cc2n(-c3ccc(Cl)cc3)c3ccccc3nc-2cc1Nc1ccc(Cl)cc1)NCc1ccc(C(F)(F)F)cc1 | Mycobacterium avium | microbial growth | ATCC700898 | – | MIC | > 30 µM |
| NCCCc1nc(N)nc(N)c1OCCCOc1ccccc1CCC(=O)O | Mycobacterium avium | microbial growth, resazurin | – | – | MIC | 12.9 µg/mL |
| O/N=c1\cc2n(-c3ccc(Cl)cc3)c3ccccc3nc-2cc1Nc1ccc(Cl)cc1 | Mycobacterium avium | microbial growth | – | clinical isolate | MIC | > 30 µM |
| CC(=O)OCCCOc1ccc(C(=O)C(Cl)Cl)cc1[N+](=O)[O-] | NCI-H1975 | cell growth or viability, MTT | – | 2.5 µM | inhibition | 78.2% |
| C=CC(=O)NC1CCN(c2ncc3ncnc(Nc4ccc(Oc5ccc6c(c5)ncn6C)c(C)c4)c3n2)CC1 | NCI-H520 | cell growth or viability | – | – | EC50 | 706 nM |
| O=C(O)CO/N=c1\cc2n(-c3ccc(Cl)cc3)c3ccccc3nc-2cc1Nc1ccc(Cl)cc1 | Mycobacterium avium | microbial growth | ATCC700898 | – | MIC | 0.94 µM |
| COc1cccc2c1C(=O)c1c(O)c3c(c(O)c1C2=O)C[C@@](O)(C(=O)CO)C[C@@H]3O[C@H]1C[C@H](N)[C@H](O)[C@H](C)O1 | NCI-H1975 | cell growth or viability, MTT | – | 2.5 µM | inhibition | 97.7% |
| COc1cccc(-c2nc(N)nc(N)c2OCCCOc2ccccc2CCC(=O)O)c1 | Mycobacterium avium | microbial growth, resazurin | – | – | MIC | 5.6 µg/mL |
| CC(C)/N=c1\cc2n(-c3ccc(Cl)cc3)c3ccccc3nc-2cc1Nc1ccc(Cl)cc1 | Mycobacterium avium | microbial growth | ATCC700898 | – | MIC | 0.06 µM |
| O=C(c1ccc(Oc2ccc(-c3ccccc3)cc2)c([N+](=O)[O-])c1)C(Cl)Cl | NCI-H1975 | cell growth or viability, MTT | – | 2.5 µM | inhibition | 85.2% |
| CCCCCc1nc(N)nc(N)c1OCCCOc1ccccc1CCC(=O)O | Mycobacterium avium | microbial growth, resazurin | – | – | MIC | 0.6 µg/mL |
| O=C(c1ccc(Oc2cccc(-c3ccccc3)c2)c([N+](=O)[O-])c1)C(Cl)Cl | NCI-H1975 | cell growth or viability, MTT | – | 2.5 µM | inhibition | 98.1% |
| CCOC(=O)CNC(=O)CO/N=c1\cc2n(-c3ccc(Cl)cc3)c3ccccc3nc-2cc1Nc1ccc(Cl)cc1 | Mycobacterium avium | microbial growth | ATCC700898 | – | MIC | 1.88 µM |
| Nc1nc(N)c(OCCCOc2ccccc2CCC(=O)O)c(-c2ccncc2)n1 | Mycobacterium avium | microbial growth, resazurin | – | – | MIC | 0.6 µg/mL |
| O=C(c1ccc(Oc2ccc3oc(=O)ccc3c2)c([N+](=O)[O-])c1)C(Cl)Cl | NCI-H1975 | cell growth or viability, MTT | – | 2.5 µM | inhibition | 61.6% |
| CN(Cc1ccc(C(C)(C)C)cc1)Cc1cccc2ccccc12 | Trichophyton rubrum | microbial growth, disc diffusion | ATCC28188 | 0.512 µg/mL, 6 days | inhibition zone | ≥ 55 mm |
| O=C(c1ccc(Oc2ccc3cc(Br)ccc3c2Cl)c([N+](=O)[O-])c1)C(Cl)Cl | NCI-H1975 | cell growth or viability, MTT | – | 2.5 µM | inhibition | 85.4% |
| CN(Cc1ccc(C2(C(F)(F)F)CC2)cc1)Cc1cccc2ccccc12 | Trichophyton rubrum | microbial growth, disc diffusion | ATCC28188 | 0.064 µg/mL, 6 days | inhibition zone | ≥ 55 mm |
| CO/N=c1\cc2n(-c3ccc(Cl)cc3)c3ccccc3nc-2cc1Nc1ccc(Cl)cc1 | Mycobacterium avium | microbial growth | – | clinical isolate | MIC | > 30 µM |
